Data on 11 molecules can be found in ChEMBL document CHEMBL1125477, “Highly potent and selective heptapeptide antagonists of the neurokinin NK-2 receptor” (J Med Chem, 1992).

Square brackets hold non-standard residues; d marks the D form. Peptide text beside a SMILES is read from it. * marks the point of attachment. Nle = CCCC[C@H](N)C(=O)O; Bz = O=C(c1ccccc1)*

Test [1] deals with Substance-P receptor (Cavia porcellus) (UniProt P30547). As to the kind of experiment: Compound was evaluated for antagonism of contractile response of guinea pig ileum longitudinal smooth muscle (GPI) at tachykinin receptor 1. Type of test: functional, tissue-based. The method, boiled down: (§1)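 Isolated longitudinal smooth muscle of ileum from male Dunkin-Hartley guinea-pigs (300–600 g), killed by concussion and exsanguination. Contraction to SP methyl ester (NK-1 agonist). At least two control agonist curves, then one antagonist concentration per preparation. Concentration-ratio read graphically at half-maximal response. pK_B = log(CR−1) − log[antagonist]. Mean ± SE over four to eight tissues.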

Test [2] has as its target T1, Substance-K receptor (Rattus norvegicus) (UniProt P16610).
T1 sequence (whole entry): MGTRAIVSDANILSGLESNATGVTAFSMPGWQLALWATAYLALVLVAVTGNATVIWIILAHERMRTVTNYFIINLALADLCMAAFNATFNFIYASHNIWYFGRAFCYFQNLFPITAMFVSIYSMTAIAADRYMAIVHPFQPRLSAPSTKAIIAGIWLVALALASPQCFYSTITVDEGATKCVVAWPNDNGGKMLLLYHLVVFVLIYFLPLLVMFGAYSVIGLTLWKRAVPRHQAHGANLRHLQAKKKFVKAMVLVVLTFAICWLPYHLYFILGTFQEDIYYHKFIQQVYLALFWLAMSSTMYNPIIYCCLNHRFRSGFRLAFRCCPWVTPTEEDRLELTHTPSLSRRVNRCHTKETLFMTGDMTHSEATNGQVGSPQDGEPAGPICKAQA
As to the kind of experiment: Compound was evaluated for antagonism of contractile response of rat colon muscularis mucosae (RC) at tachykinin receptor 2. Type of test: functional, tissue-based. To be noted: Muscularis mucosa. The method, boiled down:
(§2)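 Colon muscularis mucosae from male AHA rats (250–500 g), killed by concussion and exsanguination. Contraction to neurokinin A (NK-2). At least two control agonist curves, then a single antagonist concentration per tissue. Equiactive agonist concentration-ratio taken at half-maximal response. pK_B = log(CR−1) − log[antagonist]. Mean ± SE over four to eight preparations.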

Test [3] deals with T2, Neuromedin-K receptor (Rattus norvegicus) (UniProt P16177).
T2 sequence (whole entry): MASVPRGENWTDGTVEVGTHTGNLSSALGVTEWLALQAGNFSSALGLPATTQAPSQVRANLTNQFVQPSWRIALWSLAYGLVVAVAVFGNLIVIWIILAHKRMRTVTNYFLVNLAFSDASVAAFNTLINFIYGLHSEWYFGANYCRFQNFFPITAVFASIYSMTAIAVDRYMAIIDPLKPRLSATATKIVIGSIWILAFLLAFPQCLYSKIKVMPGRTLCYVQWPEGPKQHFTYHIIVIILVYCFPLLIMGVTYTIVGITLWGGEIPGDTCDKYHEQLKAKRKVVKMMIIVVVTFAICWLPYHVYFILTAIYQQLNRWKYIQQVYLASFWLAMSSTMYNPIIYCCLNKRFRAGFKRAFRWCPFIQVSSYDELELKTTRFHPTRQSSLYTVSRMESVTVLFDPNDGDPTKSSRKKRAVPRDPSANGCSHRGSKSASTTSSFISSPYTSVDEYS
As to the kind of experiment: Compound was evaluated for antagonism of contractile response of rat portal vein at tachykinin receptor 3. In kind it is functional. An outline of the steps: (§3)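 Everted portal vein from male AHA rats (250–500 g). Contraction to senktide (NK-3). Agonist curves were repeated at least twice before exposure to one antagonist concentration per preparation. Concentration-ratio estimated graphically at the half-maximal level. pK_B = log(CR−1) − log(molar antagonist). Mean ± SE of four to eight tissues.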

The target in test [4] is T1, Substance-K receptor (Rattus norvegicus). As to the kind of experiment: Compound was evaluated for antagonism of contractile response of rat colon muscularis mucosae (RC) at Tachykinin receptor 2. Type of test: functional, tissue-based. Conditions: Muscularis mucosa. The method, boiled down: as §2
The target in test [5] is Substance-P receptor (Cavia porcellus) (UniProt P30547). As to the kind of experiment: Compound was evaluated for antagonism of contractile response of guinea pig ileum longitudinal smooth muscle (GPI) at Tachykinin receptor 1. Type of test: functional, tissue-based. The method, boiled down:
as §1

In test [6] the target is T2, Neuromedin-K receptor (Rattus norvegicus). As to the kind of experiment: Compound was evaluated for antagonism of contractile response of rat portal vein at Tachykinin receptor 3. Type of test: functional. The method, boiled down: as §3

Substance-P receptor (Cavia porcellus), sequence (P30547 whole entry): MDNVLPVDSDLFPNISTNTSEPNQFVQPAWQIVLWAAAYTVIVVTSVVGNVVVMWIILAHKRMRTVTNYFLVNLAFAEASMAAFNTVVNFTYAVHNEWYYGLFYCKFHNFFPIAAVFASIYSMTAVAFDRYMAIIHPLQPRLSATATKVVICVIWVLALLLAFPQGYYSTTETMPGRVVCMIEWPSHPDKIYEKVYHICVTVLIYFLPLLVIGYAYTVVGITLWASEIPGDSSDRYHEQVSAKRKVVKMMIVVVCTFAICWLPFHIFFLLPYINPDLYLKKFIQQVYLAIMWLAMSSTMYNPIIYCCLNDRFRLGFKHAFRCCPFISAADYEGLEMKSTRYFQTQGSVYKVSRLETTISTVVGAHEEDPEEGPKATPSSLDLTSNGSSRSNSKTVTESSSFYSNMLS

Broadly, the pKB is the KB on a negative log10 scale, so that one unit is a factor of ten. Take `CSCC[C@@H](NC(=O)[C@H](CC(C)C)NC(=O)[C@H]1CCCN1C(=O)[C@H](Cc1ccccc1)NC(=O)[C@@H](Cc1c[nH]c2ccccc12)NC(=O)[C@H](C)NC(=O)[C@@H](N)CCCN=C(N)N)C(N)=O`: the pKB is under 4.6 in test [1], 5.7 in test [2] and 4.9 in test [3].
As for `CCCC[C@H](NC(=O)[C@@H]1CCCN1C(=O)[C@H]1CCCN1C(=O)[C@H](Cc1ccccc1)NC(=O)[C@@H](Cc1c[nH]c2ccccc12)NC(=O)[C@H](C)NC(=O)[C@H](C)NC(=O)c1ccccc1)C(N)=O` (Bz-AA[dW]F[dP]P[Nle]-NH2), the figures for the pKB in test [4], in test [5] and in test [6] were 9.6, 6.4 and 6, respectively.
As for `CCCC[C@H](NC(=O)[C@@H]1CCCN1C(=O)[C@H]1CCCN1C(=O)[C@H](Cc1ccccc1)NC(=O)[C@@H](Cc1c[nH]c2ccccc12)NC(=O)[C@H](C)NC(=O)[C@H](C)NC(=O)OC(C)(C)C)C(N)=O`, the pKB was found to be 9.3 in test [4], 5.5 in test [5] and 4.7 in test [6].
Regarding `CCCC[C@H](NC(=O)[C@@H]1CCCN1C(=O)[C@H]1CCCN1C(=O)[C@H](Cc1ccccc1)NC(=O)[C@H](Cc1ccccc1)NC(=O)[C@H](C)NC(=O)[C@@H](N)CCCN=C(N)N)C(N)=O`, the pKB in test [1], in test [2] and in test [3] was under 4.6 each time.
For the molecule `CCCC[C@H](NC(=O)[C@@H]1CCCN1C(=O)[C@H]1CCCN1C(=O)[C@H](Cc1ccccc1)NC(=O)[C@@H](Cc1c[nH]c2ccccc12)NC(=O)[C@H](C)NC(=O)[C@H](CCC/N=C(\N)N[N+](=O)[O-])NC(=O)OC(C)(C)C)C(N)=O`, the negative-log KB (pKB) in test [1] stood at 5.5; in test [2], 8.2; in test [3] it was 5.2.
On the same counts, the results for `CCCC[C@H](NC(=O)[C@@H]1CCCN1C(=O)[C@H]1CCCN1C(=O)[C@H](Cc1ccccc1)NC(=O)[C@@H](Cc1c[nH]c2ccccc12)NC(=O)[C@H](C)NC(=O)[C@H](CCCN=C(N)N)NC(=O)OC(C)(C)C)C(N)=O` are 5.8, 8.2 and under 4.6.
Regarding `CCCC[C@H](NC(=O)[C@@H]1CCCN1C(=O)CNC(=O)[C@H](Cc1ccccc1)NC(=O)[C@@H](Cc1c[nH]c2ccccc12)NC(=O)[C@H](C)NC(=O)[C@@H](N)CCCN=C(N)N)C(N)=O`, the pKB in test [1] is 4.8; in test [2], under 4.6; in test [3], under 4.6.
In the case of `CCCC[C@H](NC(=O)[C@@H]1CCCN1C(=O)[C@H]1CCCN1C(=O)[C@H](Cc1ccccc1)NC(=O)[C@@H](Cc1c[nH]c2ccccc12)NC(=O)[C@H](C)NC(=O)[C@H](CCC(N)=O)NC(=O)c1ccccc1)C(N)=O`, the pKB was found to be 8.8 in test [4], 6.6 in test [5] and 5.6 in test [6].
For the molecule `CCCC[C@H](NC(=O)[C@@H]1CCCN1C(=O)[C@H]1CCCN1C(=O)[C@H](Cc1ccccc1)NC(=O)[C@@H](Cc1c[nH]c2ccccc12)NC(=O)[C@H](C)NC(=O)[C@@H](N)CCCN=C(N)N)C(N)=O`, the pKB is 4.7 in test [1], 5.9 in test [2] and under 4.6 in test [3].
For `CCCC[C@H](NC(=O)[C@@H]1CCCN1C(=O)[C@H]1CCCN1C(=O)[C@H](Cc1ccccc1)NC(=O)[C@@H](Cc1c[nH]c2ccccc12)NC(=O)[C@H](C)NC(=O)[C@H](CCC(N)=O)NC(=O)OC(C)(C)C)C(N)=O`, the pKB in test [4] came to 7.9; in test [5] it was 5.6; in test [6], 5.1.
Consider `CCCC[C@H](NC(=O)[C@H](CC(C)C)NC(=O)[C@@H](Cc1c[nH]c2ccccc12)NC(=O)[C@H](Cc1ccccc1)NC(=O)[C@@H](Cc1c[nH]c2ccccc12)NC(=O)[C@H](C)NC(=O)[C@@H](N)CCCN=C(N)N)C(N)=O`, for which the pKB in test [1] was 6; in test [2] it was 6.2; in test [3], under 4.6.
